How the values were obtained:
[1] = Cytotoxicity against human HepG2 cells assessed as reduction in cell viability after 72 hrs by MTT assay; type: cell-based
[2] = tested on: Trypanosoma brucei brucei; test: […] activity against Trypanosoma brucei brucei AnTat 1.9 measured after 74 hrs by Alamar blue assay; type: functional, organism-based; conditions: AnTat 1.9, 74 h
In short: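 Bloodstream T. b. brucei AnTat 1.9 grown at 37 °C, 5% CO₂ in MEM with Earle's salts plus mercaptoethanol, L-cysteine, bathocuproine sulfate and 20% heat-inactivated horse serum. Seeded at 2000 parasites/100 µL and exposed in duplicate to compounds in DMSO for 69 h. Alamar Blue then added for 5 h, fluorescence read at ex 530/em 590 nm. EC50 by nonlinear regression from three independent experiments.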

Leishmania donovani [3] = test: Antileishmanial activity against Leishmania donovani MHOM/IN/00/DEVI promastigotes assessed as inhibition of metabolic activity measured after 72 hrs by MTT assay; type: functional, organism-based
In short: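 L. donovani MHOM/IN/00/DEVI promastigotes grown in Schneider's medium with 20% FCS at 27 °C. Log-phase parasites at 10⁶/mL were exposed in duplicate to serial compound concentrations in DMSO (final <0.5%) for 72 h at 27 °C. MTT was added for 4 h and absorbance read at 570 nm. EC50 from non-linear regression, mean of at least three independent experiments.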

[4] = Solubility of the compound in aqueous medium at highest dose; type: physicochemical; conditions: buffer
[5] = Selectivity index, ratio of CC50 for cytotoxicity against human HepG2 cells to EC50 for antileishmanial activity against Leishmania donovani MHOM/IN/00/DEVI promastigotes; type: toxicity, cell-based; conditions: read-out: Selectivity Index
[6] = Selectivity index, ratio of CC50 for human HepG2 cells to EC50 for Trypanosoma brucei brucei AnTat 1.9; type: toxicity; conditions: read-out: Selectivity Index
Leishmania donovani [7] = test: Antileishmanial activity against Leishmania donovani BOB (MHOM/SD/62/1S-CL2D) promastigotes overexpressing NTR2 incubated for 72 hrs by resazurin dye based assay; type: functional, organism-based
In short: (§1)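 Clonal L. donovani LdBOB promastigotes grown at 26 °C in modified M199; NTR1- and NTR2-overexpressing lines maintained with nourseothricin (100 µg/mL). Triplicate 10 mL cultures seeded at 5×10^4 parasites/mL with drug for 72 h; 200 µL aliquots then given 50 µM resazurin, fluorescence (ex 528/em 590 nm) after 4 h more. EC50 from slope-factor equation; experiments repeated at least twice, mean plus standard deviation.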

Leishmania donovani [8] = test: Antileishmanial activity against wild type Leishmania donovani BOB (MHOM/SD/62/1S-CL2D) promastigotes incubated for 72 hrs by resazurin dye based assay; type: functional, organism-based; in short: as §1
Leishmania donovani [9] = test: Antileishmanial activity against Leishmania donovani BOB (MHOM/SD/62/1S-CL2D) promastigotes overexpressing NTR1 incubated for 72 hrs by resazurin dye based assay; type: functional, organism-based; in short: as §1
[10] = tested on: Trypanosoma brucei brucei; test: Antitrypanosomal activity against bloodstream form of wild type Trypanosoma brucei brucei S427 trypomastigotes incubated for 72 hrs; type: functional, organism-based; conditions: S427, 72 h
In short: (§2)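 Bloodstream-form T. brucei 'single marker' S427 cultured at 37 °C in HMI9-T with 2.5 µg/mL G418. The NTR1-overexpressing line was kept with 2.5 µg/mL phleomycin and induced with 1 µg/mL tetracycline 48 h before testing. Triplicate cultures seeded at 1×10^5 cells/mL with inhibitor. Cell densities counted after 72 h. EC50 from slope-factor equation.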

[11] = tested on: Trypanosoma brucei brucei; test: Antitrypanosomal activity against bloodstream form of Trypanosoma brucei brucei S427 trypomastigotes overexpressing NTR incubated for 72 hrs; type: functional, organism-based; conditions: S427, 72 h; in short: as §2
THP-1 = test: Cytotoxicity against human THP-1 cells assessed as reduction in cell viability after 72 hrs by MTT assay; type: functional
In short: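 THP-1 cells at 5×10⁴ cells/mL in complete RPMI were exposed in duplicate to compounds in DMSO (final <0.5%) for 72 h at 37 °C. MTT at 0.5 mg/mL for 2 h, formazan dissolved in DMSO, absorbance read at 570 nm with 630 nm reference. CC50 from the dose-response curve, mean of three independent experiments.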

Row | Structure (SMILES) | EC50 [2] | solubility [4] | CC50 at 72 h [1] | EC50 (Leishmania donovani [3]) | selectivity ratio [5] | selectivity ratio [6] | also measured
1 | O=[N+]([O-])c1c(CS(=O)(=O)c2ccccc2)nc2c(-c3ccncc3)cc(Cl)cn12 | 0.25 µM |  | > 50 µM | 1.2 µM |  |  | 
2 | O=[N+]([O-])c1c(CS(=O)(=O)c2ccccc2)nc2c(C#CC3(O)CCCC3)cc(Cl)cn12 | 0.1 µM | Insoluble | > 31.3 µM | 1.7 µM | > 18.4 | > 313 | 
3 | CCC(O)CC#Cc1cc(Cl)cn2c([N+](=O)[O-])c(CS(=O)(=O)c3ccccc3)nc12 (configuration not stated) | 0.04 µM | Insoluble | > 62.5 µM | 1.6 µM | > 39.1 | > 1560 | EC50 (Leishmania donovani [7]): 8.5 µM; EC50 (Leishmania donovani [8]): 7.3 µM; EC50 (Leishmania donovani [9]): 0.4 µM; EC50 [10]: 0.2 µM; EC50 [11]: 0.0663 µM
4 | O=[N+]([O-])c1c(CS(=O)(=O)c2ccccc2)nc2c(Br)cc(Br)cn12 | 2.9 µM | Insoluble | > 31 µM | 1.8 µM |  |  | 
5 | Nc1c(CS(=O)(=O)c2ccccc2)nc2c(C#CCCO)cc(Cl)cn12 | 6.8 µM | Insoluble | > 62.5 µM | > 62.5 µM |  | > 9.2 | 
6 | O=C(Cn1ccnc1[N+](=O)[O-])NCc1ccccc1 [BENZNIDAZOLE] |  |  |  |  |  |  | CC50 (THP-1): > 200 µM
7 | CSc1ccc(OCc2ncc([N+](=O)[O-])n2C)cc1 [FEXINIDAZOLE] | 0.6 µM |  |  | 1.2 µM |  |  | CC50 (THP-1): > 200 µM
8 | CCCCCCCCCCCCCCCCOP(=O)([O-])OCC[N+](C)(C)C [MILTEFOSINE] |  |  |  |  |  |  | CC50 (THP-1): 35 µM
9 | CC1CS(=O)(=O)CCN1/N=C/c1ccc([N+](=O)[O-])o1 (configuration not stated) [NIFURTIMOX] | 2.6 µM |  | 45.2 µM |  |  | 17.4 | 
10 | Cc1ccc(C(=O)Nc2ccc(S(=O)(=O)O)c3cc(S(=O)(=O)O)cc(S(=O)(=O)O)c23)cc1NC(=O)c1cccc(NC(=O)Nc2cccc(C(=O)Nc3cc(C(=O)Nc4ccc(S(=O)(=O)O)c5cc(S(=O)(=O)O)cc(S(=O)(=O)O)c45)ccc3C)c2)c1 [SURAMIN] |  |  | > 100 µM |  |  |  | 
11 | O=[N+]([O-])c1c(CS(=O)(=O)c2ccccc2)nc2c(C#CC3(O)CCCCC3)cc(Cl)cn12 | 0.1 µM | Insoluble | > 25 µM | 1 µM | > 25 | > 250 | 
12 | COc1cccc2c1C(=O)c1c(O)c3c(c(O)c1C2=O)C[C@@](O)(C(=O)CO)C[C@@H]3O[C@H]1C[C@H](N)[C@H](O)[C@H](C)O1 [DOXORUBICIN] |  |  |  |  |  |  | CC50 (THP-1): 0.7 µM
13 | NCCCC(N)(C(=O)O)C(F)F (configuration not stated) [EFLORNITHINE] |  |  | > 100 µM |  |  | > 7.5 | 

The next lines start with results.

Row | EC50 [2] | solubility [4] | Structure (SMILES) | CC50 at 72 h [1] | EC50 (Leishmania donovani [3]) | selectivity ratio [5] | selectivity ratio [6] | also measured
14 |  | Insoluble | COc1ccc(C#Cc2cc(Cl)cn3c([N+](=O)[O-])c(CS(=O)(=O)c4ccccc4)nc23)cc1 | > 3.9 µM |  |  |  | 
15 |  | Insoluble | Nc1ccc(C#Cc2cc(Cl)cn3c([N+](=O)[O-])c(CS(=O)(=O)c4ccccc4)nc23)cc1 | > 3.9 µM |  |  |  | 
16 |  | Insoluble | O=[N+]([O-])c1c(CS(=O)(=O)c2ccccc2)nc2c(C#Cc3cccc(F)c3)cc(Cl)cn12 | > 3.9 µM |  |  |  | 
17 |  | Insoluble | COc1ccccc1C#Cc1cc(Cl)cn2c([N+](=O)[O-])c(CS(=O)(=O)c3ccccc3)nc12 | > 3.9 µM |  |  |  | 
18 | 1.3 µM |  | O=[N+]([O-])c1c(CS(=O)(=O)c2ccccc2)nc2c(Sc3ccc(Cl)cc3)cc(Cl)cn12 |  | 1 µM |  | > 76.9 | 
19 | 0.16 µM |  | O=[N+]([O-])c1c(CS(=O)(=O)c2ccccc2)nc2c(C#CCOc3ccccc3)cc(Cl)cn12 | 8.4 µM | 1.3 µM | 6.5 | 52.5 | 
20 |  | Insoluble | COc1cccc(C#Cc2cc(Cl)cn3c([N+](=O)[O-])c(CS(=O)(=O)c4ccccc4)nc23)c1 | > 3.9 µM |  |  |  | 
21 | 0.16 µM | Insoluble | O=[N+]([O-])c1c(CS(=O)(=O)c2ccccc2)nc2c(C#Cc3ccc(CO)cc3)cc(Cl)cn12 | > 15.6 µM | 1.6 µM | > 9.8 | > 97.5 | 
22 |  | Insoluble | O=[N+]([O-])c1c(CS(=O)(=O)c2ccccc2)nc2c(C#Cc3cccs3)cc(Cl)cn12 | > 3.9 µM |  |  |  | 
23 |  | Insoluble | O=[N+]([O-])c1c(CS(=O)(=O)c2ccccc2)nc2c(C#Cc3ccccc3F)cc(Cl)cn12 | > 3.9 µM |  |  |  | 
24 |  | Insoluble | O=[N+]([O-])c1c(CS(=O)(=O)c2ccccc2)nc2c(C#Cc3ccc(F)cc3)cc(Cl)cn12 | > 3.9 µM |  |  |  | 
25 | 0.12 µM |  | O=[N+]([O-])c1c(CS(=O)(=O)c2ccccc2)nc2c(C#CCO)cc(Cl)cn12 | 10.1 µM | 3.9 µM | 2.6 | 84.2 | 
26 | 0.12 µM | Insoluble | CC(C)(O)C#Cc1cc(Cl)cn2c([N+](=O)[O-])c(CS(=O)(=O)c3ccccc3)nc12 | > 62.5 µM | 3 µM | > 20.8 | > 521 | 
27 | 0.13 µM |  | CC(O)(C#Cc1cc(Cl)cn2c([N+](=O)[O-])c(CS(=O)(=O)c3ccccc3)nc12)c1ccccc1 (configuration not stated) | 18.8 µM | 1 µM | 18.8 | > 145 | 
28 |  | Insoluble | O=[N+]([O-])c1c(CS(=O)(=O)c2ccccc2)nc2c(C#Cc3ccccc3)cc(Cl)cn12 | > 3.9 µM |  |  |  | 
29 | 0.04 µM |  | CC(O)C#Cc1cc(Cl)cn2c([N+](=O)[O-])c(CS(=O)(=O)c3ccccc3)nc12 (configuration not stated) | 44.2 µM | 4.7 µM | 9.4 | 1100 | 
30 |  | Insoluble | O=[N+]([O-])c1c(CS(=O)(=O)c2ccccc2)nc2c(C#Cc3cccnc3)cc(Cl)cn12 | > 3.9 µM |  |  |  | 

— ChEMBL document CHEMBL4765374, “8-Alkynyl-3-nitroimidazopyridines display potent antitrypanosomal activity against both T. b. brucei and cruzi” (Eur J Med Chem, 2020)
